# High-throughput results: PubChem BioAssay, several laboratories
# This is a sample that favours compounds with a hit; in the whole collection about 9.6% have one here.
# bCat KO growth = primary screen for growth suppressors in beta-catenin knockout HCT116 cells (colon tumor, human) | HCT116 beta-catenin knockout viability, CellTiter-Glo, 60 h; stronger effect = lower value | hit rate 1.5% among 140,000 | viability, % at 10 µM;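 active = viability at or under a set limit, the compound median less 4 SD, cut at about 6% in these data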;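 also: 0% = Hyamine 1622 control at 20 µM and 100% = untreated cell control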
# HCT116 PTEN-null = growth suppression of PTEN-null HCT116, primary screen, cell-based, CellTiter-Glo; HCT116 PTEN-null viability, 60 h; stronger effect = lower value; viability, % at 10 µM; hit rate 1.2% among 140,000; AID 827, 2007;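 active = viability at or below a set limit, 4 SD under the median of all tested compounds, cut at about 3.7% in these data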;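 also: PTEN knockout HCT116 line with beta catenin targeted HCT116 as companion control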
# L major viab = Leishmania major promastigote growth inhibition, primary screen; Leishmania major promastigotes, resazurin fluorescence viability; inhibition, % at 10 µM; hit rate 9% among 200,000; AID 1063, 2008; in the data active = inhibition above about 50%;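 also: promastigotes grown with compound for 44 hours at 28 °C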
# PMI act hi M6P = human PMI activators, high substrate, primary screen, biochemical, fluorescence intensity, near-saturating mannose 6-phosphate; Mannose-6-phosphate isomerase (Homo sapiens), P34949; coupled PMI enzyme assay, resazurin fluorescence, 20 min; stronger effect = higher value; 1 = untreated enzyme, 0 = substrate-free blank; activation factor at 20 µM; hit rate 0.34% among 190,000; AID 1216, 2008;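 active = activation factor of 2 or more at 20 µM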
# Target sequence (P34949 whole entry, looked up): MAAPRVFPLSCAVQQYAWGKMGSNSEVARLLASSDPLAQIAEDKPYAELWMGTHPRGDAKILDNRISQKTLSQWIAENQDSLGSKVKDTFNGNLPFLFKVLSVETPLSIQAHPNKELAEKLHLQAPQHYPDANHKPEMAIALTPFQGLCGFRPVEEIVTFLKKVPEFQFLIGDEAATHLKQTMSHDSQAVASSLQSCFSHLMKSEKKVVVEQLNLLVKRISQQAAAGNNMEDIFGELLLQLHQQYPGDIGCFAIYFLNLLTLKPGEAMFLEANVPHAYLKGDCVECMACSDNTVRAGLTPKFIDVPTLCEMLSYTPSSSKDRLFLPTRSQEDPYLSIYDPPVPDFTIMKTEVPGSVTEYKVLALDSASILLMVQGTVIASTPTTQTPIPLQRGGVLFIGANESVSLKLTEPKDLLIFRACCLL
#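 Technique: Diaphorase-driven resazurin-to-resorufin fluorescence, excitation 544, emission 590 nm | Assay system: Human PMI in coupled enzyme assay | Times: Enzyme reaction with compound 20 min at room temperature | Medium: HEPES-buffered pH 7.4 with magnesium and detergent | Reagent: Mannose-6-phosphate 1.0 mM (near-saturating) plus 0.22 mM NADP+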
# PMI act = activators of human PMI, primary screen, biochemical, fluorescence intensity, near-Km mannose 6-phosphate; purified human PMI, coupled resazurin fluorescence, 20 min; stronger effect = higher value; 1 = vehicle control, 0 substrate-free wells; Mannose-6-phosphate isomerase (Homo sapiens), P34949; activation factor at 20 µM; hit rate 0.005% among 190,000;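 active = activation factor of 2 or more at 20 µM, relative to plate controls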
# * marks the source's active call; other numbers are inactive results; x = not tested or not shown.
SMILES,bCat KO growth,HCT116 PTEN-null,L major viab,PMI act hi M6P,PMI act
COc1ccccc1-c1nn2c(-c3ccco3)nnc2s1,53,63,67*,0.9,1.1
COc1ccccc1N1CCN(C(CNC(=O)c2ccc3c(c2)OCO3)c2cccnc2)CC1 (stereo unspecified),68,73,94*,1,1
CC(=O)C1=C(O)CCCC1=NCc1nc2ccccc2[nH]1,x,x,8,1.1,1
COc1ccc(-n2cc(CNCCCn3ccnc3)c(-c3cccc(F)c3)n2)cc1,x,x,100*,1,1
CCOC(=O)c1c(C)[nH]c(C)c1C(=O)COC(=O)c1cccc(S(=O)(=O)N(CC)CC)c1,73,86,99*,1.1,1.1
COc1cccc(Nc2ncnc3ccccc23)c1,95,105,62*,1,1
CCN1CCN(c2cc(C)c3cc(NC(=O)c4cccnc4Cl)ccc3n2)CC1,93,102,99*,0.9,0.9
CCN(C(=O)CSc1nnc(-c2ccccc2)n1C)C1CCS(=O)(=O)C1 (stereo unspecified),x,x,-4,1,1
Cc1noc(C)c1S(=O)(=O)N1CCC(C(=O)N2CCN(c3ccccc3Cl)CC2)CC1,65,79,97*,0.9,0.8
Cn1ccnc1C1CCCCN1C(=O)c1cc(COc2ccc(F)cc2Cl)on1 (stereo unspecified),x,x,0,1,1
CCN(CC)C(=O)CSc1nnc(-c2ccc(S(=O)(=O)N3CCCC3)cc2)o1,97,102,99*,1.1,1
Cc1cc(NC(=O)c2ccc(S(=O)(=O)N3CCCC3)cc2)nc2c1c(=O)oc1ccccc12,40,62,16,1.4,1.4
COc1ccc(CNC(=O)/C=C/c2ccc(S(=O)(=O)NCc3ccco3)cc2)cc1OC,81,77,68*,1,1
CCOc1ccc(OCCOc2cccc(C(F)(F)F)c2)cc1,87,87,-2,1,0.9
O=C(NCc1ccco1)c1ccc(-c2cccc(Cl)c2)o1,x,x,-5,1,1
CC(C)(C)c1[nH]nc2c1C(Cc1ccccc1)C(C#N)=C(N)O2 (stereo unspecified),97,102,3,0.8,0.8
Cc1ccc(C(=O)C(C)OC(=O)c2n[nH]c(=O)c3ccccc23)cc1 (stereo unspecified),100,101,1,0.9,0.9
CCCOc1ccc(C(C)=O)cc1CSc1nc(O)cc(=O)[nH]1,92,95,-4,1,0.9
CC(C)(C)c1ccc(S(=O)(=O)N(CCCN2CCOCC2)Cc2cccs2)cc1,50,53,95*,1.1,1
Clc1cccc(-c2ccc(C=Nc3ccc(N4CCOCC4)cc3)o2)c1,89,90,-1,0.7,0.7
C=CCn1c(=NC(=O)c2ccc(S(=O)(=O)N3CCc4ccccc4C3)cc2)sc2cc(S(N)(=O)=O)ccc21,1.4*,1.7*,9,1,1
CCOc1ccc(NC(=O)CC2C(=O)N(C)C(=S)N2Cc2ccco2)cc1 (stereo unspecified),85,101,-3,1,1
O=C(CSc1ccc(-c2ccccc2)nn1)NCc1ccco1,91,97,3,1,1.2
COC(=O)C1=C(C)C(c2ccc(OC)cc2OC)NC(=O)N1 (stereo unspecified),107,99,-3,0.9,1
O=C(N/N=C/c1ccccc1F)c1ccc(COc2ccccc2Cl)o1,94,103,28,1,1
SMILES,bCat KO growth,HCT116 PTEN-null,L major viab,PMI act hi M6P,PMI act
COc1ccc(Br)cc1S(=O)(=O)n1ccnc1C,95,91,6,1,1
CCc1ccc(N(C(=O)c2ccco2)C(C(=O)NC2CCCC2)c2ccco2)cc1 (stereo unspecified),83,84,18,x,x
CC(C)CNC(=O)NC(=O)COC(=O)c1cccc(NS(=O)(=O)c2ccc(F)c(F)c2)c1,93,88,0,1,0.8
Cc1ccc(N=C2CCCN2Cc2ccccc2)c(C#N)c1,85,82,6,1,1
O=C(C1CCN(Cc2nc(Cc3cccc(F)c3)no2)CC1)N1CCOCC1,x,x,-7,0.9,0.9
COc1ccc(CCn2c(SCC(=O)Nc3cc(C)on3)nc3ccccc3c2=O)cc1OC,75,71,0,1,1
Cc1cccc(NC(=S)NC2CC3CCCC(C2)N3Cc2ccccc2)c1C (stereo unspecified),x,x,87*,1,0.9
CCCC(=O)Nc1nnc(CC(=O)N2CCCC2)s1,92,93,-3,1.1,1
C1CN(CC23CC4CC(CC(C4)C2)C3)CCO1,85,98,81*,1.3,1.3
O=C1/C(=C/c2ccccc2)CCC1C1CCCC1 (stereo unspecified),90,94,-10,0.8,0.8
N=c1occ(C(=O)c2cc(F)ccc2O)cc1C(=O)NC1CCCCC1,x,x,70*,1,1.1
CC1=C(C(=O)Nc2ccccc2)C(c2ccncc2)n2nnnc2N1 (stereo unspecified),72,75,57*,x,x
CCc1ccc(N=c2c([N+](=O)[O-])nn(-c3ccccc3)n2O)cc1,83,76,88*,1,0.9
CCNC(=S)N=Nc1c(O)[nH]c2ccc(C(C)C)cc12,26,17,78*,0.8,0.9
CC1CCCN(CC(O)COCC2COc3ccccc3O2)C1 (stereo unspecified),96,96,86*,1.1,1.1
Cc1cccc(-n2ccnc2SCC(=O)N2CCCc3ccccc32)c1C,79,62,60*,1,0.9
COc1ccc(O)c(/C=N/NC(=S)Nc2cccc(S(=O)(=O)N(C)C)c2)c1,7,6,99*,1.2,1.1
CCc1nnc(NC(=O)CSc2nnc(-c3ccc(NS(=O)(=O)c4ccccc4)cc3)o2)s1,80,100,-2,0.9,0.8
COc1cc(OC)cc(C(=O)N2CCN(Cc3ccccc3Br)CC2)c1,x,x,-8,1,1
Cc1ccc2c(O)c(C)c(=O)[nH]c2n1,x,x,-6,1.1,1.1
CCCCn1nnc(NC(=O)c2ccc(-c3ccccc3[N+](=O)[O-])o2)n1,x,x,17,0.7,0.8
CC(C)(C)N(NC(=O)Nc1ccc(Cl)c(Cl)c1)C(=O)c1ccccc1,9,3.4*,12,1,0.9
Cc1ccc(S(=O)(=O)/N=C2\C(=O)c3ccccc3C([O-])=C2n2cc[n+](CCC(C)C)c2)cc1,3.7*,6,88*,0.5,0.9
CC(C)[C@H](Nc1ccc(S(=O)(=O)N2CCOCC2)cc1[N+](=O)[O-])C(=O)OCC(=O)N(C(C)C)C(C)C,84,90,82*,1,1
COc1ccc(N(C(=O)CCl)C(C(=O)NCCc2ccccc2)c2cccs2)cc1 (stereo unspecified),1.6*,0.7*,100*,1,1
Cc1ccc(C(=O)N[C@H](C(=O)OCc2cc(=O)oc3cc(C)ccc23)C(C)C)cc1,91,86,-1,0.9,1
